Screening data: PubChem BioAssay, Broad Institute
Most compounds without a hit are left out; they make up all but 1.5% or so of the library.
MITF act: MITF TRPM1 promoter activation in melanoma cells; activation, % at 12.5 µM; 300,000 compounds, 0.75% hits; SK-MEL-5 TRPM1-promoter luciferase, 24 h; % of positive control, neutral wells = 0;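 active = mean activation of at least 80% with every replicate also reaching 80%; inconclusive = mean reaches 80% but some replicate falls short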;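 also: 0% = neutral control wells and 100% = parthenolide positive control wells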
Cneo AK release: Cryptococcus neoformans lysis via adenylate kinase release | C. neoformans lysis, adenylate kinase release luminescence, 4 h; normalised: neutral wells 0, clomiphene wells 100 | lysis activity, % at 15 µM | 360,000 compounds, 0.2% hits | AID 651654;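 active = mean lysis activity across replicates of at least 80%, whatever share of replicates individually reach that level; inactive = mean lysis activity below 80%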
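Schedule: static 4 h at 37 °C with compound, 1 h detection; system: C. neoformans cells; benchmarks: Clomiphene as positive control; buffer or medium: fresh YPD medium; measure: luminescence rise reflecting yeast cell lysis; measured by: luminescent adenylate kinase detection reagent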
PGC1a acetyl inh: lowers PGC1a acetylation signal in U2OS cells | AlphaScreen anti-acetyl-lysine; with virally co-expressed GCN5 acetyltransferase | inhibition, % at 15.6 µM | 350,000 compounds, 0.17% hits;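 active = every replicate shows inhibition of at least 40%; inconclusive = mean inhibition at least 40% but some replicate below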;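 also: 0% = neutral control wells and 100% = positive control wells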
Wnt bcat act: activates Wnt/beta-catenin signaling in a reporter cell assay. activator, plate reader. activation, % at 9.35 µM. 300,000 compounds, 1.2% hits. AID 743398; in the data active = activation above about 30%, passing the limit was not always enough; inconclusive = no clear call, values can overlap the other calls;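 also: 0% = neutral control wells and 100% = positive control wells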
* hit, by the source's call; ? = inconclusive; nt = not tested or not shown.

SMILES	MITF act	Cneo AK release	PGC1a acetyl inh	Wnt bcat act
COc1cc2sc3ccc(-c4ccc(N(C)C)nc4)cc3c(=O)c2cc1OC	nt	nt	nt	44*
C[C@@H]1CN([C@H](C)CO)C(=O)c2c(c3ccccc3n2C)-c2ccccc2CO[C@H]1CN(C)C(=O)[C@@H]1CCCN1C	nt	-2	5	nt
COc1ccc(NC2=NCCCCC2)cc1	10	-3	-13	1
CCc1cc(C(=O)c2ccc(OC)cc2)c(N)s1	nt	1	-47	39*
C[C@H](O)C#Cc1cnc2c(c1)C(=O)N([C@H](C)CO)C[C@H](C)[C@H](CN(C)C(=O)Nc1ccc(C(F)(F)F)cc1)O2	nt	7	-6	nt
COc1ccc(/C=C2\SC(=O)N(CCNC(=O)Cn3cnnn3)C2=O)cc1	?	nt	5	20
COc1ccc(C(CCN2CCOCC2)c2c(O)cc(OC)cc2OC)cc1 (configuration not stated)	10	-3	2	-1
CC(=O)N(c1ccc(C)cc1)S(=O)(=O)c1ccc(Cl)cc1	3	nt	2	-2
O=C1NC(Cc2ccc(Cl)cc2)COCc2cnnn2CCC1c1ccccc1 (configuration not stated)	nt	0	nt	nt
CCN(CC)c1ccc(C(=O)Nc2ccccc2)cc1[N+](=O)[O-]	87*	nt	nt	13
c1ccc2nc(-c3ccc4c(c3)OCO4)ccc2c1	nt	-6	-13	50*
O=C(Nc1ccc(N2CCCC2)cc1)c1cc(Cl)ccc1Cl	2	2	0	-5
c1ccc(CN2CCN(c3nc4ccccc4s3)CC2)cc1	77	-3	15	40*
CC(C)NC(=O)Nc1ccc2c(c1)C(=O)N([C@H](C)CO)C[C@H](C)[C@H](CN(C)Cc1ccncc1)OCCCC[C@H](C)O2	nt	114*	2	nt
N#C/C(=C\c1ccc([N+](=O)[O-])cc1)c1ccccn1	44	nt	nt	39*
COc1cccc(Cn2c(NCc3cccnc3)nc3c2c(=O)n(C)c(=O)n3C)c1	-37	nt	71*	nt
C[C@H](CO)N1C[C@H](C)[C@@H](CN(C)S(=O)(=O)c2ccccc2)Oc2c(NC(=O)Nc3cccc4ccccc34)cccc2C1=O	nt	103*	-16	nt
O=C(Nc1ccc(N2CCOCC2)c(F)c1)c1cccs1	110*	-6	3	?
COc1ccc(C(=O)/C=C/c2ccccc2OC)c(OC(=O)c2ccc([N+](=O)[O-])cc2)c1	13	-7	0	38*
Nc1ccc(N=Nc2ccccc2O)c(N)c1	nt	-3	5	49*
O=C(COc1ccccc1Cl)Nc1ccc(Cl)cn1	nt	-12	-98	52*
COc1ccc2nc(N3CCC(C)CC3)c(C#N)cc2c1	84*	-4	2	nt
COCCCNC(=S)Nc1ccc(C)cc1	-1	nt	-1	0
COc1ccc(CN(C)C[C@H]2OCCCC[C@@H](C)Oc3ccc(NC(=O)CCCN(C)C)cc3C(=O)N([C@@H](C)CO)C[C@@H]2C)cc1	nt	3	-4	nt
Cc1noc(C)c1NC(=O)N(C)C[C@@H]1OCCCC[C@H](C)Oc2ccc(NC(=O)NC(C)C)cc2C(=O)N([C@@H](C)CO)C[C@H]1C	nt	1	3	nt
SMILES	MITF act	Cneo AK release	PGC1a acetyl inh	Wnt bcat act
COc1ccc2c(c1OC)C(=O)N(c1cccc(C(F)(F)F)c1)C2	121*	-20	-21	nt
O=C(NCC[C@@H]1CC[C@H](NC(=O)C2CCC2)[C@@H](CO)O1)c1cnccn1	nt	20	4	nt
CCOc1ccc(C(=O)/C=C/c2ccc(SC)cc2)cc1	8	0	-1	0
COc1cc2cnc(-c3ccccc3)cc2cc1OC	13	-3	-2	4
Cc1ccccc1-c1ccc2c(c1)O[C@H](CN(C)C(=O)c1ccccn1)[C@H](C)CN([C@@H](C)CO)S2(=O)=O	nt	0	0	nt
CCc1cc(C(=O)c2ccccc2OC)c(N)s1	1	-2	5	nt
O=C(Nc1ccccc1)[C@H]1[C@H](CO)[C@H]2Cn3c(cccc3=O)[C@H]2N1C(=O)C1CCCC1	nt	-3	nt	nt
O=C(c1ccc(-c2ccccc2Cl)o1)N1CCN(S(=O)(=O)c2cccs2)CC1	87*	nt	nt	10
COc1ccccc1C(=O)NC(=O)Nc1cccc(Cl)c1	46	-3	-6	43*
CC1CCCC(C)N1C(=O)c1cc(-c2ccc(Cl)c(Cl)c2)on1 (configuration not stated)	97*	-6	12	nt
O=C(Nc1ccc([N+](=O)[O-])cc1)c1cccc([N+](=O)[O-])c1	nt	-1	-3	40*
COc1ccc2c3c(n(C)c2c1)[C@H](CO)NCC31CN(Cc2ccc(-c3ccccn3)cc2)C1	nt	nt	-39	nt
COc1cccc(-c2nc3n(n2)CCc2ccccc2-3)c1	nt	-11	-1	64*
CN(C)c1cccc(-c2csc(N3CCC(C(N)=O)CC3)n2)c1	83*	-1	-15	33*
O=C(N/N=C/c1ccc(OC(=O)c2cccs2)cc1)c1ccccn1	99*	2	0	28
Nc1c(-c2ccc(Cl)cc2)cnn1-c1ccccc1	92*	-3	-2	?
O=C(COc1cccc2cccnc12)Nc1nccs1	nt	-2	-2	53*
C[C@@H]1CN([C@H](C)CO)C(=O)c2cccc(NC(=O)C3CCOCC3)c2O[C@@H]1CN(C)C(=O)NC1CCCCC1	nt	-14	3	nt
C[C@@H]1CCCCO[C@@H](CN(C)Cc2ccncc2)[C@@H](C)CN([C@@H](C)CO)C(=O)c2cc(NC(=O)C3CCCCC3)ccc2O1	nt	nt	-3	nt
CCCC(=O)N1CC2(CCN(C(=O)CC3CC3)CC2)c2c(n(C)c3cc(OC)ccc23)[C@@H]1CO	nt	nt	0	nt
C[C@@H]1CN([C@@H](C)CO)C(=O)c2cccc(NC(=O)c3ccncc3)c2O[C@H]1CN(C)C(=O)Nc1ccc(F)cc1	nt	-1	-1	nt
Cc1noc(C)c1S(=O)(=O)Nc1ccc2c(c1)C(=O)N([C@@H](C)CO)C[C@H](C)[C@@H](CN(C)Cc1ccc(C(=O)O)cc1)O2	nt	2	12	nt
Cc1ccc2nc(-c3ccc(NC(=O)CN(c4ccccc4C)S(C)(=O)=O)cc3)sc2c1	51	nt	-5	nt
C[C@@H]1CN([C@@H](C)CO)C(=O)c2cc(NS(=O)(=O)c3ccc(F)cc3)ccc2O[C@@H](C)CCCCO[C@H]1CN(C)Cc1ccncc1	nt	2	1	nt
COc1cccc(NC(=S)Nc2cc(C)cc(C)n2)c1	nt	-2	2	54*
SMILES	MITF act	Cneo AK release	PGC1a acetyl inh	Wnt bcat act
O=C(NCc1ccc(Cl)cc1Cl)Nc1ccccc1	66	nt	nt	46*
COc1ccccc1/C=C(/C(=O)OCC(=O)NCc1ccccc1)c1ccccc1	-5	1	92*	-4
COc1ccc(NC(=O)NCCC2=CCCCC2)cc1	56	nt	nt	52*
O=c1c2ccccc2nc2n1CCc1c-2[nH]c2ccccc12	39	-3	-3	41*
CC(C)(O)[C@H]1Cc2cc3ccc(=O)oc3cc2O1	98*	-3	0	11
CCOc1ccc(NC(=O)c2ccc3nccnc3c2)cc1	89*	-5	-1	nt
C[C@@H]1CCCCO[C@H](CN(C)C(=O)Nc2ccccc2)[C@@H](C)CN([C@@H](C)CO)C(=O)c2cc(NC(=O)CCCN(C)C)ccc2O1	nt	2	6	nt
CCc1ccc(NC(=O)C2C3/C=C\CCCCC32)cc1 (configuration not stated)	94*	0	9	nt
